# Source: PubChem BioAssay (several laboratories)
# RAM network inh: yeast RAM network inhibition | 190,000 tested, 1.8% active | S. cerevisiae dse1pr::URA3 reporter, 5-FOA growth OD615, 2 d; analog-sensitive cbk1-as2 kinase mutant strain | AID 868 | inhibition, % at 50 µM;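 active = inhibition above a set limit, 3 SD over mean compound inhibition, cut at about 8.4% in these data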;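 also: 0% = DMSO-only wells with no growth and 100% = 10 µM 1-NA-PP1 full growth; inhibition rescues growth on 5-FOA so higher OD means more RAM inhibition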
# BB579 growth dn: reduces growth of yeast BB579 in restrictive medium. S. cerevisiae BB579 growth, OD615, 48 h. inhibition, % at 10 µM. 140,000 tested, 0.51% active. AID 804;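 active = inhibition above a set limit, 3 SD over the mean compound inhibition, cut at about 44% in these data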
#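 controls = amphotericin B 10 µg/mL, positive | assay system = DeaD yeast strain BB579 | schedule = 48 h compound exposure at 30 °C after 4 h preincubation | detection = OD615 turbidity measurement | medium = restrictive CSMM-D medium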
# sdo1 growth: restores growth of sdo1-depleted yeast. S. cerevisiae sdo1-depleted JHY4D growth rescue, OD600 30 h; hits give high values; pdr5 snq2 efflux-pump mutant strain. z-score at 10 µM. 140,000 tested, 0.21% active. AID 817;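 active = z-score above 3 at both the 24 hr and the 30 hr optical density reads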;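 also: z-score against mean and SD of all compound wells on the same plate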
# Yeast lifespan up: extends the lifespan of yeast | S. cerevisiae growth with nicotinamide, OD615; deaD strain in restrictive glucose medium | inhibition of the nicotinamide effect, % at 10 µM | 130,000 tested, 0.68% active | AID 775;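 active = inhibition above a set limit, placed 3 SD over the median of all compounds, cut at about 26% in these data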;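 also: 0% = nicotinamide-treated wells and 100% = cells grown without nicotinamide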
#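 Material: Modified budding yeast, DeaD strain | Medium: Restrictive glucose medium | Probe or stimulus: 1.5 mM nicotinamide | Dosing: Single dose 10 µM compound, 0.25% DMSO | Times: 48 h at 30 °C | Technique: OD615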
# Measles CPE: protection of cells from measles virus | protection (pct of control), % at 4 µM | 140,000 tested, 1.5% active | Measles virus-infected cells, CPE protection, absorbance | AID 841; in the data active = protection mostly above about 24%, no sharp cut-off; inactive = mostly below about 26%
# Active calls of the source: *; x = no result given; [ ] = another dose, or the depositor's remark. Shown are actives, neighbours in structure and some others; about 3.8% of the full set was active somewhere.
SMILES,RAM network inh,BB579 growth dn,sdo1 growth,Yeast lifespan up,Measles CPE
O=C(COc1ccc([N+](=O)[O-])cc1)Nc1ccccc1N1CCCC1,3,x,x,x,x
Cc1ccccc1C(=O)NNC(=O)/C=C/c1ccccc1,1,x,x,x,x
O=c1cc(-c2ccc(Cl)cc2)[nH][nH]1,2,-6,1.4,-9,41*
CCOC(=O)Cn1c(S(=O)(=O)Cc2cccc(F)c2)nc(-c2ccccc2)c1-c1ccccc1,5,-32,-1.2,0,31*
COc1ccc(-c2cc3ccccc3n2CC(O)CN2CCN(CCO)CC2)cc1 (centres undefined),0,-42,-0.17,-7,9
CN(C1CCCCC1)S(=O)(=O)c1cccc(C#N)c1,0,x,x,x,x
Cc1ccccc1NC(=S)NCCSc1ccc(Cl)cc1,1,x,x,x,x
COc1cccc(Nc2ncnc3c2cnn3C)c1,1,-6,-0.04,-21,4
O=C(COc1ccc(Cl)cc1Cl)NCc1ccncc1,0,-16,0,-21,24
CSc1cccc(NC(=O)C2CCN(C(=O)c3ccccc3C)CC2)c1,2,-21,1,-4,6
N#CC(C(=O)NCCc1ccccc1)c1nc2ccccc2nc1N1CCCCC1 (centres undefined),3,-28,-1.2,-2,41*
Cc1nccc(-c2ccc(-n3cnc4ccccc43)cc2)n1,2,-66,0.7,-15,29*
Cc1cc(C(=O)Nc2sc3c(c2C#N)CCC3)no1,4,-30,-0.53,-1,4
O=C1NCCCC1C(=O)N/N=C/c1cccc(O)c1 (centres undefined),0,100*,-0.06,-1,2
CC(/C=N/NC(=O)c1sc(N)nc1C)=C\c1ccccc1,3,x,x,x,x
OC(COCc1cccs1)CN1CCN(c2cccc(Cl)c2)CC1 (centres undefined),1,-48,-1.5,5,54*
CCOC(=O)c1nnc(-c2ccccc2)nc1Sc1ccccc1Cl,11*,-62,-1.3,-3,25
CCOc1ccc(/C(O)=C2/C(=O)C(=O)N(CC3CCCO3)C2c2ccc(C)o2)cc1 (centres undefined),5,5,0.49,6,46*
CCCCCSc1nc2c(c(=O)[nH]c(=O)n2C)n1C,0,13,0.46,58*,19
CCC1SC2=NC(C)=C(C(=O)OCC(C)C)C(/C=C/c3ccccc3OC)N2C1=O (centres undefined),7,-22,0.17,4,7
O=C(Nc1ccccc1)C1=C[C@H](c2csc3ccccc23)C[C@H](OCCCCO)O1,11*,x,x,x,x
O=C(CSc1cccc[n+]1[O-])Nc1cc(S(=O)(=O)N2CCOCC2)ccc1Cl,1,-33,0.47,1,5
CCCCNC(=O)C(c1ccc(-c2ccccc2)cc1)N(CCN1CCOCC1)C(=O)CCCCCN1C(=O)NC(c2ccc([N+](=O)[O-])cc2)C(C(=O)OCc2ccccc2)=C1C (centres undefined),3,-16,-0.23,1,9
Cc1ccc(C2c3c(oc4ccccc4c3=O)C(=O)N2c2nnc(C(C)C)s2)o1 (centres undefined),2,-46,-0.85,20,11
C/C(=N\NC(=O)CSCc1ccc([N+](=O)[O-])cc1)c1cccc(Br)c1,4,-16,-0.53,8,35*
SMILES,RAM network inh,BB579 growth dn,sdo1 growth,Yeast lifespan up,Measles CPE
Cc1ccc(C(=O)Cn2c(C(=O)/C=C/c3ccccc3)nc3ccccc32)cc1,3,-40,-1.9,-10,3
COc1ncccc1-c1nnn(-c2ccc(Cl)c(Cl)c2)n1,8.8*,x,x,x,x
Cc1ccc(NC(=O)CCn2nc([N+](=O)[O-])cc2C)nc1,0,-12,1.4,27*,6
O=C1/C(=C/c2cccs2)Sc2ccccc21,3,-46,0.07,-5,18
Cc1ccc(-c2nc(C3CCCN(S(=O)(=O)c4ccc(C(F)(F)F)cc4)C3)no2)cc1 (centres undefined),3,-37,-0.43,-28,31*
Cc1c(N=Cc2cc(Br)cc(Br)c2O)cccc1C(=O)O,-2,98*,-0.64,-13,3
CC(=O)Nc1sc(N)nc1-c1ccccc1,3,-45,0.22,-3,35*
O=c1c2ccccc2nc(SCc2ccncc2)n1CC1CCCO1 (centres undefined),2,x,x,x,x
